Source: PubChem (Broad Institute)
Most compounds without a hit are left out; they make up all but 2.6% or so of the library.
miR-122 sensor: inhibitors of miR-122 in Huh7 cells; Huh7 miR-122 Renilla luciferase sensor, 48 h; neutral wells = 0, positive control = 100; activation (reporter increase), % at 12.5 µM; 340,000 compounds, 0.3% hits;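 active = mean replicate activation score at least 90 and every replicate individually at or above 90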;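 note: higher luciferase means less miR-122 activity so hits act as miR-122 inhibitors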
Vif imaging: inhibitors of HIV Vif; inhibition, % at 7.49 µM; HEK293T cells, Vif self-association by quenched fluorescence, imaging, 24 h; 340,000 compounds, 0.35% hits; AID 602346; in the data active = inhibition above about 50%, passing the limit was not always enough
Env fusion inh: blocks HIV Env-driven cell-cell fusion; 360,000 compounds, 1.1% hits; inhibition, % at 12.3 µM; AID 651610; HeLa-JRFL Env/CEM21 cell fusion, luciferase;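 active = mean replicate inhibition score of at least 50 and every replicate individually at or above 50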
rRNA inh HTS: selective bacterial rRNA inhibition in E. coli. GFP signal change (wild-type ribosome), % (no concentration beside the values). 350,000 compounds, 1.6% hits. AID 720706. E. coli WT GFP vs humanized-ribosome RFP mutants, fluorescence, 24 h; stronger effect = lower value; DMSO median 0, no signal -100;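 active = significant combined selectivity score with lowered wild-type GFP, culture density cut under 30%, mutant RFP and density less affected; inactive = any of these conditions unmet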
S100A4 MyoIIA: S100A4-myosin IIA interaction inhibition; P26447; S100A4/TAMRA-MyoIIA peptide fluorescence polarization; inhibition, % at 10.7 µM; 360,000 compounds, 0.14% hits;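 active = mean inhibition of at least 70% across replicates, with every replicate also reaching that level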
Target sequence (P26447 whole entry, looked up): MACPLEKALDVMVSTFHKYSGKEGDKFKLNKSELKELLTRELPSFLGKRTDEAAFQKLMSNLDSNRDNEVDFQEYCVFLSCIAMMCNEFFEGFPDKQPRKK
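Test system: S100A4 monomer protein; Medium: HEPES pH 7.2 with CaCl2, KCl, NaCl, DTT, Triton; Probe or stimulus: TAMRA-labelled myosin IIA heavy-chain peptide probe, 5 nM; Doses: one dose per compound; Times: polarization read 5 min after assay mix addition, stable 5–60 min; Benchmarks: neutral control DMSO, positive control TFP.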
FN deposition inh: fibronectin deposition inhibition. AH1F fibroblasts, Alexa488-fibronectin deposition fluorescence, overnight. inhibition, % at 12.6 µM. 350,000 compounds, 0.086% hits;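 active = mean inhibition across replicates of 30% or more, regardless of how many single replicates reach that level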
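Assay system: AH1F fibroblasts / Quantity: 10000 cells per well / Medium: DMEM plus 2% serum, read in PBS / Reagent: labelled fibronectin 24 nM / Dosing: single dose, pinned / Times: 1 h cell attachment, overnight exposure to compound and label / Signal: fluorescence, ex 485 nm, em 525 nm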
A number is an active result; [ ] = dose if it differs, or a comment.

How did Cc1ccc(NC(=O)c2cc(S(=O)(=O)N3CCCCC3)ccc2N2CCOCC2)cc1S(=O)(=O)N(C)C do in these assays?
miR-122 sensor: inactive; Vif imaging: 52; Env fusion inh: inactive; S100A4 MyoIIA: inactive; FN deposition inh: inactive

Results for O=C(CN1C(=O)/C(=C/c2ccc(F)cc2)SC1=S)N1CCN(CCc2ccccn2)CC1 ?
miR-122 sensor: inactive; Vif imaging: inactive; Env fusion inh: inactive; rRNA inh HTS: -29.6; S100A4 MyoIIA: inactive; FN deposition inh: inactive

How did CCCNC(=O)C[C@H]1CC[C@H]2[C@@H](COc3ccc(NC(=O)c4cc(F)cc(F)c4)cc3C(=O)N2C)O1 do in these assays?
miR-122 sensor: inactive; Env fusion inh: inactive

What do the screens show for `C[C@H]1CCCCO[C@H](CN(C)C(=O)Nc2cccc3ccccc23)[C@@H](C)CN([C@@H](C)CO)C(=O)c2cc(NC(=O)Nc3cccc4ccccc34)ccc2O1`?
miR-122 sensor: inactive; Env fusion inh: inactive; rRNA inh HTS: inactive; S100A4 MyoIIA: inactive; FN deposition inh: inactive

How did CNC(=O)c1ccsc1NC(=O)c1ccccc1 do in these assays?
miR-122 sensor: inactive; Vif imaging: inactive; Env fusion inh: inactive; rRNA inh HTS: inactive; S100A4 MyoIIA: inactive; FN deposition inh: inactive

Results for Cc1onc(-c2ccccc2Cl)c1C(=O)N(Cc1nc(-c2ccccc2)no1)C1CCCCC1 ?
miR-122 sensor: inactive; Vif imaging: inactive; Env fusion inh: 88; FN deposition inh: inactive

What do the screens show for `COCC(=O)Nc1ccc2c(c1)C(=O)N(C)[C@@H]1CC[C@H](CC(=O)NCc3cccc(F)c3)O[C@H]1CO2`?
miR-122 sensor: inactive; Env fusion inh: inactive; rRNA inh HTS: inactive; FN deposition inh: inactive

What do the screens show for `O=C(NC[C@@H]1[C@H](c2ccccc2)[C@H](CO)N1CC1CC1)c1cccnc1`?
miR-122 sensor: inactive; rRNA inh HTS: inactive; S100A4 MyoIIA: inactive; FN deposition inh: inactive

What do the screens show for `CC(C)NC(=O)Nc1ccc2c(c1)C(=O)N([C@H](C)CO)C[C@@H](C)[C@H](CN(C)Cc1ccc(C(F)(F)F)cc1)OCCCC[C@@H](C)O2`?
miR-122 sensor: inactive; Env fusion inh: 74.7[16.7 µM]; rRNA inh HTS: inactive; S100A4 MyoIIA: inactive; FN deposition inh: inactive

What do the screens show for `O=C(CCC(F)(F)F)N1CCCC(N2CCN(c3cccc(Cl)c3)CC2)C1` (stereo unspecified)?
miR-122 sensor: inactive; Vif imaging: inactive; Env fusion inh: inactive; rRNA inh HTS: -23.5; S100A4 MyoIIA: inactive; FN deposition inh: inactive

What do the screens show for `CC(C)c1ccc(NC(=O)C[C@H]2CC[C@H]3[C@@H](COc4ccc(NC(=O)Nc5ccc(F)c(F)c5)cc4C(=O)N3C)O2)cc1`?
miR-122 sensor: inactive; Env fusion inh: 70[16.7 µM]; S100A4 MyoIIA: inactive

What do the screens show for `O=C(Nc1cccc(S(=O)(=O)N2CCCCCC2)c1)c1ccc(Cl)nc1`?
miR-122 sensor: inactive; Vif imaging: inactive; Env fusion inh: inactive; rRNA inh HTS: inactive; S100A4 MyoIIA: inactive

What do the screens show for `CCCNC(=O)NNC(=O)c1cc(-c2ccc3c(c2)OCO3)nc2ccccc12`?
miR-122 sensor: 102; Env fusion inh: inactive; rRNA inh HTS: inactive; S100A4 MyoIIA: inactive; FN deposition inh: inactive

What do the screens show for `CCCNC(=O)N1C[C@@H](C)[C@H](OC)CN(C)C(=O)c2ccc(NS(C)(=O)=O)cc2OC[C@H]1C`?
miR-122 sensor: inactive; Env fusion inh: inactive; rRNA inh HTS: inactive; S100A4 MyoIIA: inactive; FN deposition inh: inactive

What do the screens show for `C[C@H]1CNC(=O)c2c(C(=O)N3CCN(C(=O)OC(C)(C)C)CC3)ncn21`?
miR-122 sensor: inactive; Vif imaging: inactive; Env fusion inh: 71.7; rRNA inh HTS: inactive; S100A4 MyoIIA: inactive; FN deposition inh: inactive

How did C[C@@H]1CN([C@H](C)CO)C(=O)c2cc(NC(=O)c3ccccc3)ccc2O[C@@H](C)CCCCO[C@H]1CN(C)Cc1ccc(C(F)(F)F)cc1 do in these assays?
miR-122 sensor: inactive; Env fusion inh: 69[16.7 µM]; rRNA inh HTS: inactive; S100A4 MyoIIA: inconclusive

What do the screens show for `O=C1C2C3C=CC(C4CC34)C2C(=O)N1/N=C/c1ccc([N+](=O)[O-])s1` (stereo unspecified)?
Vif imaging: inactive; Env fusion inh: inactive; rRNA inh HTS: inactive; S100A4 MyoIIA: inactive; FN deposition inh: inactive

What do the screens show for `CCOc1ccc(Cl)cc1S(=O)(=O)NCc1cccnc1`?
Vif imaging: inactive; Env fusion inh: inactive; FN deposition inh: inactive
